According to article PMC9313898 (Journal of Thrombosis and Haemostasis, 2022):
Entries after “also recorded” stand apart in the source; their conditions may differ. Values belong to the molecule of their own block, whether it stands above or below them.

Tests used:
[1] = tested on: New Zealand White rabbits; test: Ear bleeding time in the arterial FeCl2-injury rabbit model; format: in vivo
[2] = tested on: New Zealand White rabbits; test: Arterial thrombosis; format: in vivo; details: rabbit carotid artery FeCl2
[3] = tested on: APTT in plasma of monkeys; test: APTT clotting time in monkey plasma; format: biochemical
[4] = tested on: New Zealand White rabbits; test: Arterio-venous shunt model in rabbits, intervention protocol; format: in vivo; details: rabbit AV shunt
How it was run: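 Anaesthetised male New Zealand White rabbits (2.7–3.0 kg, ketamine/xylazine) carried a carotid‑artery to jugular‑vein shunt: a 4 cm polyethylene tube with a 6 cm nylon‑wire loop. Test compound was given as an i.v. bolus (1 or 5 mg/kg) via the femoral vein 10 min after the shunt was opened. The shunt ran 30 min, then the wire and attached thrombus were weighed.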

[5] = tested on: APTT in dog plasma; test: APTT clotting time in dog plasma; format: biochemical; details: mean, n = 2–9
How it was run: (§1)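 Plasma came from untreated donor animals, collected into citrate, centrifuged at 2500 ×g for 20 min at 4°C, and stored at −20°C. Plasma was incubated with test compound (0–37.5 µM) for 3 min at 37°C, then with kaolin/cephalin APTT reagent for 3 min. Clotting was started with 0.025 M CaCl₂ and timed on an automated coagulometer. EC₁₅₀ is the concentration giving a 1.5‑fold APTT increase.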

[6] = tested on: PT in human plasma; test: Prothrombin time in human plasma; format: biochemical; details: 0–37.5 µM
How it was run: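 Human citrated plasma (pooled volunteer plasma or purchased) was incubated with test compound (0–37.5 µM) for 3 min at 37°C. It was then mixed with thromboplastin, and clotting time was measured at 37°C on an automated coagulometer.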

[7] = tested on: APTT in rabbit plasma; test: Ex vivo APTT in the rabbit liver-injury model
[8] = tested on: New Zealand White rabbits; test: Rabbit liver-injury bleeding model; format: in vivo
How it was run: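 Male New Zealand White rabbits (2.5–3.3 kg) were anaesthetised with ketamine/xylazine and kept at 37°C. A 1 × 1 cm triangular wedge was cut from the liver edge. Pre‑weighed swabs were applied at 30‑s intervals for up to 30 min to give bleeding time and blood loss.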

[9] = tested on: APTT in mouse plasma; test: APTT clotting time in mouse plasma; format: biochemical; details: mean, n = 2–9
How it was run: as §1

[10] = tested on: PT in rabbit plasma; test: Ex vivo PT in the rabbit liver-injury model
[11] = tested on: APTT in pig plasma; test: APTT clotting time in pig plasma; format: biochemical; details: mean, n = 2–9
How it was run: as §1

[12] = tested on: New Zealand White rabbits; test: Ear bleeding time in the AV shunt model, prevention protocol; format: in vivo; details: rabbit AV shunt, any dose (0.3, 1, 3 mg/kg iv) or time point
[13] = tested on: APTT in rabbit plasma; test: APTT clotting time in rabbit plasma; format: biochemical; details: mean, n = 2–9
How it was run: as §1

[14] = tested on: New Zealand White rabbits; test: Venous thrombosis; format: in vivo; details: rabbit jugular vein FeCl2
How it was run: (§2)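 Male New Zealand White rabbits (2.7–3.0 kg) were anaesthetised with ketamine/xylazine, with the femoral artery and vein cannulated. Thirty min after i.v. dosing, the jugular vein was exposed to FeCl₂ (13% in 100 µl water) on filter paper for 5 min. After a further 30 min the injured vein was excised and the thrombus weighed. Ear bleeding time was recorded as the time bleeding stopped.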

[15] = molecular target: T1, FXIa (Oryctolagus cuniculus, UniProt G1SSQ6); test: Ex vivo FXIa activity in the AV shunt model; details: rabbit AV shunt; preventative and interventional iv treatment
[16] = tested on: APTT in rat plasma; test: APTT clotting time in rat plasma; format: biochemical; details: mean, n = 2–9
How it was run: as §1

[17] = tested on: New Zealand White rabbits; test: Ear bleeding time in the venous FeCl2-injury rabbit model; format: in vivo; details: asundexian 0.6, 2, or 6 mg/kg iv, any dose group
How it was run: as §2

[18] = tested on: APTT in guinea pig plasma; test: APTT clotting time in guinea pig plasma; format: biochemical; details: mean, n = 2–9
How it was run: as §1

[19] = tested on: New Zealand White rabbits; test: Arterio-venous shunt model in rabbits, prevention protocol; format: in vivo; details: rabbit AV shunt; for Thrombus weight: mean (± SEM), control 14.8 (± 2) mg
How it was run: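 Male New Zealand White rabbits (2.7–3.0 kg) were anaesthetised with ketamine/xylazine (i.m. bolus, then ear‑vein infusion). A shunt joined the right carotid artery to the left jugular vein through a 4 cm polyethylene tube holding a 6 cm nylon‑wire loop. An i.v. bolus (0.3, 1 or 3 mg/kg) was given 10 min before opening. After 15 min the wire and thrombus were removed and weighed.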

[20] = tested on: New Zealand White rabbits; test: Gum bleeding time in rabbits; format: in vivo; details: rabbit; intravenous asundexian
How it was run: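 Male New Zealand White rabbits (2.7–3.0 kg) were under ketamine/xylazine anaesthesia during the arterial FeCl₂‑injury thrombosis experiment. Test compound was given i.v., alone or with aspirin plus ticagrelor. Ear bleeding time and, by an equivalent technique, gum‑mucosa bleeding time were recorded as the time at which bleeding stopped.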

[21] = molecular target: T1, FXIa; test: Ex vivo FXIa inhibition in the arterial FeCl2-injury rabbit model; details: mean (± SD) vs control group
How it was run: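 Anaesthetised male New Zealand White rabbits received oral test compound in the arterial FeCl₂‑injury model. Citrated blood was drawn at the start of the thrombosis experiment, centrifuged at 2500 ×g for 10 min at 4°C, and stored at −20°C. FXIa activity was measured by kaolin/cephalin activation (3 min, 37°C), then 400 µM AMC substrate plus 5.6 µM kallikrein inhibitor. The fluorescence slope over the first 5 min was compared with controls.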

[22] = cited from earlier work
[23] = apixaban 1 mg/kg iv + aspirin + ticagrelor
[24] = apixaban 3 mg/kg iv + aspirin + ticagrelor
[25] = dabigatran high dose (1 mg/kg iv)
[26] = dabigatran low dose (0.3 mg/kg iv)

T1 sequence (G1SSQ6 19-624): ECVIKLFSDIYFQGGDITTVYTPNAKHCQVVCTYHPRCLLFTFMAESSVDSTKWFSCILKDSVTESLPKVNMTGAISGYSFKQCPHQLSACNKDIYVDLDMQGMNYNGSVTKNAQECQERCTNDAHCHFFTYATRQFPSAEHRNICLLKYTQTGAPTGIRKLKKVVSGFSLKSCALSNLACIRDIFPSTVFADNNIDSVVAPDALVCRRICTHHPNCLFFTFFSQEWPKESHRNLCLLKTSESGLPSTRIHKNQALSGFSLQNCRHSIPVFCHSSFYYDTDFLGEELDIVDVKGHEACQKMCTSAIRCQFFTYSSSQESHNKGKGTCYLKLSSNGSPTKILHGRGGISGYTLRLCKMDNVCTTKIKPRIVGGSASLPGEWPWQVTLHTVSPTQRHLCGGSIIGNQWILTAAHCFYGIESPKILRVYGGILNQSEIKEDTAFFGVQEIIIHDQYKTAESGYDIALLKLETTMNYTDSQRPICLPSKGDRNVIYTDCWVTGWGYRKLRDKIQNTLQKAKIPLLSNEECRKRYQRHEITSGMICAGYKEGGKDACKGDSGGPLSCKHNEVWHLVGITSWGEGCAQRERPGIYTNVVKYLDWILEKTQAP

Molecule: COc1ccc(-n2nc(C(N)=O)c3c2C(=O)N(c2ccc(N4CCCCC4=O)cc2)CC3)cc1 [apixaban, 1‐(4‐methoxyphenyl)‐7‐oxo‐6‐(4‐(2‐oxopiperidin‐1‐yl)phenyl)‐4,5,6,7‐tetrahydro‐1H ‐pyrazolo[3,4‐c]pyridine‐3‐carboxamide, reference compound]
Increase of ear bleeding time vs aspirin and ticagrelor alone [1, 23]: 2.8 fold
Increase of ear bleeding time vs aspirin and ticagrelor alone [1, 24]: 6.6 fold
Additional reduction in thrombus weight on top of aspirin and ticagrelor [2, 23]: 46%
Additional reduction in thrombus weight on top of aspirin and ticagrelor [2, 24]: 83%

Bleeding times following ear incision [12]: not prolonged
Ex vivo FXIa activity [15]: reduced FXIa activity
Gum bleeding time [20]: no increase
Molecule: CC[C@@H](C(=O)Nc1ccc(C(N)=O)c(F)c1)n1cc(OC)c(-c2cc(Cl)ccc2-n2cc(C(F)(F)F)nn2)cc1=O [asundexian]
Effect on APTT [3]: prolonged
Thrombus weight reduction vs control ([4]; 1 mg/kg iv, P < .05): 33%
Thrombus weight reduction vs control ([4]; 5 mg/kg iv, P < .001): 62%
Thrombus weight ([4]; 5 mg/kg iv, mean (± SEM), control 36.7 (± 3.2) mg): 14.0 (± 3.5) mg
Ear bleeding time vs aspirin and ticagrelor alone ([1]; asundexian iv + aspirin + ticagrelor): did not further increase
Ear bleeding time vs control ([1]; oral asundexian 10 mg/kg and 30 mg/kg): no prolongation
Ear bleeding time vs control ([1]; prophylactic intravenous asundexian 0.6-20 mg/kg): no increase
APTT prolongation, EC150 [5]: 1.59 µM
Effect on PT [6]: little to no effect
APTT increase ([7]; asundexian high dose (12 mg/kg iv)): 2.3 fold
APTT increase ([7]; asundexian low dose (6 mg/kg iv)): 1.7 fold
Thrombus weight reduction vs control ([2]; asundexian 0.6 mg/kg iv bolus): 25%
Additional reduction in thrombus weight on top of aspirin and ticagrelor ([2]; asundexian 2 mg/kg iv + aspirin + ticagrelor): 32%
Additional reduction in thrombus weight on top of aspirin and ticagrelor ([2]; asundexian 6 mg/kg iv + aspirin + ticagrelor): 70%
Additional reduction in thrombus weight on top of aspirin and ticagrelor ([2]; asundexian 12 mg/kg iv + aspirin + ticagrelor): 98%
Thrombus weight reduction vs control ([2]; asundexian 20 mg/kg iv bolus): 88%
Thrombus weight reduction vs control ([2]; oral 10 mg/kg, 2 h before, P < .05): 30%
Thrombus weight reduction vs control ([2]; oral 30 mg/kg, 2 h before, P < .001): 91%
Bleeding time vs controls ([8]; asundexian 6 and 12 mg/kg iv): neither 6 nor 12 mg/kg asundexian led to any significant effect; also recorded: no significant effect
Blood loss vs controls ([8]; asundexian 6 and 12 mg/kg iv): neither 6 nor 12 mg/kg asundexian led to any significant effect; also recorded: no significant effect
APTT prolongation, EC150 [9]: >12.5 µM
Effect on PT ([10]; asundexian 6 and 12 mg/kg iv): no effect
APTT prolongation, EC150 [11]: 0.51 µM
APTT prolongation, EC150 [13]: 1.50 µM
Thrombus weight reduction vs control ([14]; asundexian 0.6 mg/kg iv): 25%
Thrombus weight reduction vs control ([14]; asundexian 2 mg/kg iv): 74%
Thrombus weight reduction vs control ([14]; asundexian 6 mg/kg iv): 90%
APTT prolongation, EC150 [16]: >12.5 µM
Ear bleeding time [17]: No ear bleeding time prolongation
APTT prolongation, EC150 [18]: 2.13 µM
Thrombus weight reduction vs control ([19]; 0.3 mg/kg iv): 14%
Thrombus weight reduction vs control ([19]; 1 mg/kg iv, P < .01): 59%
Thrombus weight ([19]; 1 mg/kg iv): 6.1 (± 0.9) mg
Thrombus weight reduction vs control ([19]; 3 mg/kg iv, P < .001): 71%
Thrombus weight ([19]; 3 mg/kg iv): 4.3 (± 0.5) mg
Reduction of FXIa activity ex vivo ([21]; oral 10 mg/kg): 17% (± 22%)
Reduction of FXIa activity ex vivo ([21]; oral 30 mg/kg): 44% (± 29%)

Molecule: [H]/N=C(/N)c1ccc(NCc2nc3cc(C(=O)N(CCC(=O)O)c4ccccn4)ccc3n2C)cc1 [dabigatran, reference compound]
APTT increase [7, 25]: 2.2 fold
APTT increase [7, 26]: 1.4 fold
Increase of bleeding time vs controls ([8]; dabigatran 0.3 mg/kg iv, control mean 5.7 min (340 s)): approximately 5 fold
Bleeding time ([8]; dabigatran 1 mg/kg iv, maximum observation period 30 min): > 30 min
PT increase [10, 25]: 1.7 fold
PT increase [10, 26]: 1.1 fold

Molecule: O=C(NC[C@H]1CN(c2ccc(N3CCOCC3=O)cc2)C(=O)O1)c1ccc(Cl)s1 [rivaroxaban, reference compound]
Ear bleeding time vs control ([1]; rivaroxaban iv bolus + infusion, significant for the higher dose): prolonged
Thrombus weight reduction (mean) ([2]; rivaroxaban iv 0.08 mg/kg +0.09 mg/kg/hour): 51%
Thrombus weight reduction (mean) ([2]; rivaroxaban iv 0.24 mg/kg +0.27 mg/kg/hour): 77%

Molecule: Osocimab: fully human IgG1 antibody targeting coagulation factor XIa
mean elimination half-life [22]: 30 to 44 days

B1: abelacimab: FXI antibody, dual inhibitor of factor XI and factor XIa (antibody, chains of the INN, looked up, V domains shown)
VH: QVQLLESGGGLVQPGGSLRLSCAASGFTFSTAAMSWVRQAPGKGLEWVSGISGSGSSTYYADSVKGRFTISRDNSKNTLYLQMNSLRAEDTAVYYCARELSYLYSGYYFDYWGQGTLVTVSS
VL: QSVLTQPPSASGTPGQRVTISCSGSSSNIGSNDVSWYQQLPGTAPKLLIYKNYNRPSGVPDRFSGSKSGTSASLAISGLQSEDEADYYCSAWDQRQFDVVFGGGTKLTVL
elimination half-life [22]: 25 to 30 days
